pIC50: −log10 of the molar value.
Tests used:
[1] = biological target: T1, Sterol O-acyltransferase 1 (Homo sapiens) (UniProt P35610); assay: Inhibition of human ACAT1 at 0.4 mM
T1 sequence (whole entry): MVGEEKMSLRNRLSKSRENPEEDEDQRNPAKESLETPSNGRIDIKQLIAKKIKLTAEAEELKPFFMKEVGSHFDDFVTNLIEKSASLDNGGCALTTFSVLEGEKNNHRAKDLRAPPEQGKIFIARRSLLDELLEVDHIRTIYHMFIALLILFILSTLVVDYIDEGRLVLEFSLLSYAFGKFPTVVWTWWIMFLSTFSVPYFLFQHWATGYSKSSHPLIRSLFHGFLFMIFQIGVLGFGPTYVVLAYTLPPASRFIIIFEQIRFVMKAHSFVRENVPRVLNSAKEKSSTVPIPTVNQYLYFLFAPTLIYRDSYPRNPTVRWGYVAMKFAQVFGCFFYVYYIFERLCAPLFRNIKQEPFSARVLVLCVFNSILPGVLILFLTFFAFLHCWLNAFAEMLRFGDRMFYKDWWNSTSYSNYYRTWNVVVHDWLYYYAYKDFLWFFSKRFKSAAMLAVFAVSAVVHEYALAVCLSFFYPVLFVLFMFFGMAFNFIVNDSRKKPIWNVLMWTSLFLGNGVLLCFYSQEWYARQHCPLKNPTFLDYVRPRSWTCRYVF
Procedure, shortened: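 Human ACAT-1 inhibition, run by the Brecher and Chan method with slight modifications. Test concentration 0.4 mM; read-out is percent inhibition; data are mean ± standard deviation of three replicates.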

[2] = Antioxidant activity assessed as inhibition of LDL oxidation; format: functional
Procedure, shortened: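 LDL oxidation inhibition, run by a literature method with slight modifications. IC50 in µM; data are mean ± standard deviation of three replicates.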

`COc1cc(OC)cc(-c2ccccc2)c1` gave an inhibition [1] of 43% and a pIC50 [2] of 4.32.

With `COc1cc(O)cc(-c2ccccc2)c1` the inhibition [1] was 30% and the pIC50 [2] was 4.81.

Work on `O=c1c2cc(O)ccc2oc2cccc(O)c12` yielded an inhibition [1] of 31% and a pIC50 [2] of 3.41.

`CC(C)(Sc1cc(C(C)(C)C)c(O)c(C(C)(C)C)c1)Sc1cc(C(C)(C)C)c(O)c(C(C)(C)C)c1` [PROBUCOL] showed a pIC50 [2] of 5.37.

In the case of `COc1c(C(=O)c2ccccc2)ccc2c1OCO2`, the inhibition [1] was 54% and the pIC50 [2] was 3.28.

With `COc1cccc(O)c1C(=O)OCc1ccccc1` the inhibition [1] was 46% and the pIC50 [2] was 3.32.

`COc1c([C@@H](O)c2ccccc2)ccc2c1OCO2` gave an inhibition [1] of 31% and a pIC50 [2] of 3.72.

Work on `COc1c(O)ccc2oc3c(O)cc(O)cc3c(=O)c12` yielded an inhibition [1] of 7% and a pIC50 [2] of 4.59.
